Measurements published in ChEMBL document CHEMBL3997850 (ACS Med Chem Lett, 2017).
Activity calls are given as the source filed them.

Columns and labels:
[1] = target: T1, Indoleamine 2,3-dioxygenase 1 (Homo sapiens, UniProt P14902); test: Inhibition of human N-terminal His-tagged IDO1 expressed in Escherichia coli using D-Trp as substrate
[2] = target: T1, Indoleamine 2,3-dioxygenase 1; test: Inhibition of IDO1 in IFN-gamma-stimulated human HeLa cells assessed as decrease in kynurenine levels after 48 hrs; format: cell-based
Liver [3] = test: Intrinsic clearance in rat hepatic S9 fraction at 5 uM in presence of UDPGA measured over 30 mins by LC/MS analysis; format: ADME; conditions: s9, 0.5 h
Liver [4] = test: Intrinsic clearance in rat hepatic S9 fraction at 5 uM in presence of UDPGA/NADPH measured over 30 mins by LC/MS analysis; format: ADME, tissue-based; conditions: s9, 0.5 h
Method in brief: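 Rat hepatic S9 (2 mg/mL protein) with compound 5 µM, 50 mM Tris-HCl pH 7.5, 8 mM MgCl2, 2 mM NADPH, 2 mM UDPGA, 12.7 µM alamethicin, 37 °C. Reaction started with S9. Aliquots taken over 0–30 min, quenched with acetonitrile, analyzed by LC/MS.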

Plasma = test: Fraction unbound in human plasma after 2 hrs by equilibrium dialysis method; format: ADME, cell-free
Method in brief: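 Equilibrium dialysis of human plasma (1 mL) containing compound against 1 mL 0.133 M phosphate buffer pH 7.4. Membrane cut-off 10,000 Da, teflon cells rotated at 12 rpm for 2 h at 37 °C. Recovered volumes weighed and matrix-matched 1:1. Acetonitrile precipitation, LC/MS/MS of both sides.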

[5] = Permeability across apical to basolateral side in human Caco2 cells at 50 uM after 120 mins by LC/MS analysis; format: ADME, cell-based; conditions: Caco-2, read-out: permeability
Method in brief: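 Caco-2 cells (passages 21–45) seeded at 4,000/well on PET transwell filters and used 21–26 days after seeding. Monolayers accepted at TEER ≥300 Ω·cm² and run in Hank's balanced salt solution. After 120 min incubation, receiver-side sample taken, acetonitrile-precipitated, quantified by LC/MS.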

Rattus norvegicus = test: AUC in rat at 5 mg/kg, iv or 5 mg/kg, po by LC/MS/MS analysis; format: ADME, organism-based; conditions: in vivo
Method in brief: (§1)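 Male rats, 5 mg/kg IV in 10% DMAC/saline or 5 mg/kg oral in 0.5% aqueous methylcellulose. Plasma (EDTA) sampled pre-dose to 24 h. Quantified by acetonitrile precipitation and LC/MS/MS (2–10000 nM range, 0.1 mL). Non-compartmental analysis of concentration–time data.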

[6] = Half life in rat at 5 mg/kg, po by LC/MS/MS analysis; format: ADME, organism-based; conditions: in vivo; method in brief: as §1
[7] = Half life in cynomolgus monkey at 10 mg/kg, po by LC/MS/MS analysis; format: ADME, organism-based, Macaca fascicularis; conditions: in vivo
Method in brief: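 Male cynomolgus monkeys given 4 mg/kg IV (5% DMAC, 40% propylene glycol in saline) or 10 mg/kg orally (0.5% methylcellulose). EDTA plasma collected pre-dose through 24 h. Acetonitrile protein precipitation, then LC/MS/MS quantification, linear 2–10000 nM. PK parameters by standard non-compartmental methods.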

CT26 [8] = test: Antitumor activity against mouse CT26 cells allografted in immunocompetent Balb/c mouse assessed as reduction in tumor growth at 30 mg/kg, po measured on day 24 relative to vehicle-treated control; format: functional
[9] = AUC in mouse CT26 cells allografted immunocompetent Balb/c mouse model at 30 mg/kg, po by LC/MS/MS analysis; format: ADME, organism-based; conditions: in vivo
CT26 [10] = test: Antitumor activity against mouse CT26 cells allografted in po dosed Balb/c nu/nu mouse assessed as tumor growth inhibition; format: functional, organism-based
Mus musculus = test: In vivo inhibition of IDO1 in wild type C57BL/6 mouse assessed as reduction in kynurenine levels in plasma at 50 mg/kg, po qd after 8 hrs by LC/MS/MS analysis; format: functional, organism-based
Method in brief: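 Fed C57BL/6 mice given a single dose; food then removed. At various timepoints, blood taken by cardiac puncture. Plasma diluted 10-fold in water, TCA protein precipitation, then LC/MS/MS for tryptophan, kynurenine (linear 20–10,000 nM kynurenine, 200–100,000 nM tryptophan) and drug, against aqueous standards.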

T1 sequence (P14902 whole entry): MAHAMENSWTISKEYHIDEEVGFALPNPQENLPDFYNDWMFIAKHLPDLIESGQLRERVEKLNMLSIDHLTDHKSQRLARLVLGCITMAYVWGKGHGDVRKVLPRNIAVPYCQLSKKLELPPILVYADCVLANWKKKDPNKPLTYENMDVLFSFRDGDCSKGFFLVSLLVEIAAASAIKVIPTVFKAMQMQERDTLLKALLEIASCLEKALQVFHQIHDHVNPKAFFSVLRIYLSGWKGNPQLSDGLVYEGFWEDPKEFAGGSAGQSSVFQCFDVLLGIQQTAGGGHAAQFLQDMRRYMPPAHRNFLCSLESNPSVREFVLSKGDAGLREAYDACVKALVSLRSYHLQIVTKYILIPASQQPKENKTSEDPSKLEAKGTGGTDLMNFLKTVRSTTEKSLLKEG

| Structure (SMILES) | IC50 [1] [nM] | IC50 [2] [nM] | CLH (Liver [3]) [mL/min/kg] | CLH (Liver [4]) [mL/min/kg] | Fu (Plasma) [%] | Papp A→B at 2 h, 50 µM [5] [×10⁻⁶ cm/s] | AUC (Rattus norvegicus) [µM·h] | half-life [6] [h] | half-life [7] [h] | AUC [9] [µM·h] | Efficacy (CT26 [8]) [%] | TGI (CT26 [10]) | inhibition (Mus musculus) |
| --- | --- | --- | --- | --- | --- | --- | --- | --- | --- | --- | --- | --- | --- |
| CCNc1nonc1/C(=N/O)Nc1ccc(F)c(Br)c1 | 180 | 35 | 23.3 | > 36.7 | – | – | – | – | – | – | – | – | – |
| CN(C)c1nonc1/C(=N/O)Nc1ccc(F)c(Br)c1 | > 5000 | > 5000 | > 36.7 | > 36.7 | – | – | – | – | – | – | – | – | – |
| O/N=C(\Nc1ccc(F)c(Br)c1)c1nonc1NCc1ccccc1 | 230 | 280 | 35 | > 36.7 | < 0.5 | – | – | – | – | – | – | – | – |
| NCCNc1nonc1/C(=N/O)Nc1ccc(F)c(Br)c1 | 290 | 98 | 18.3 | 15 | 6.1 | 1.8 | – | – | – | – | – | – | – |
| CNc1nonc1/C(=N/O)Nc1ccc(F)c(Br)c1 | 100 | 14 | > 36.7 | > 36.7 | – | – | – | – | – | – | – | – | – |
| NS(=O)(=O)NCCNc1nonc1/C(=N/O)Nc1ccc(F)c(Br)c1 [EPACADOSTAT] | – | – | – | – | – | – | – | – | – | – | 56 | inactive | Active |

Further lines, with some results ahead:

| IC50 [1] [nM] | IC50 [2] [nM] | CLH (Liver [3]) [mL/min/kg] | CLH (Liver [4]) [mL/min/kg] | Fu (Plasma) [%] | Papp A→B at 2 h, 50 µM [5] [×10⁻⁶ cm/s] | AUC (Rattus norvegicus) [µM·h] | half-life [6] [h] | half-life [7] [h] | AUC [9] [µM·h] | Structure (SMILES) | Efficacy (CT26 [8]) [%] | TGI (CT26 [10]) | inhibition (Mus musculus) |
| --- | --- | --- | --- | --- | --- | --- | --- | --- | --- | --- | --- | --- | --- |
| 100 | 16 | 12 | 25 | 2.4 | 24 | – | – | – | – | CS(=O)(=O)NCCNc1nonc1C(=NO)Nc1ccc(F)c(Br)c1 | – | – | – |
| 210 | 17 | 15 | 33 | 4.4 | 19 | – | – | – | – | CC(=O)NCCNc1nonc1/C(=N/O)Nc1ccc(F)c(Br)c1 | – | – | – |
| 120 | 11 | 8.3 | 13 | 3.8 | 4.3 | 3.3 | 2.7 | 4 | 15.1 | NS(=O)(=O)NCCNc1nonc1C(=NO)Nc1ccc(F)c(Cl)c1 | 13 | – | – |
| 200 | 100 | > 36.7 | > 36.7 | 0.9 | 44 | – | – | – | – | COCCNc1nonc1/C(=N/O)Nc1ccc(F)c(Br)c1 | – | – | – |
| – | – | > 36.7 | > 36.7 | – | – | – | – | – | – | Nc1nonc1C(=NO)Nc1ccc(F)c(Cl)c1 | – | – | – |
| 50 | 10 | > 36.7 | 23.3 | – | – | – | – | – | – | Nc1nonc1C(=Nc1ccc(F)c(Br)c1)NO | – | – | – |
| 170 | 22 | > 36.7 | > 36.7 | 2.3 | 31 | – | – | – | – | OCCNc1nonc1/C(=N/O)Nc1ccc(F)c(Br)c1 | – | – | – |
